Screening results: PubChem BioAssay, several laboratories
Hits are enriched below; roughly 3% of the tested compounds scored in any of these assays.
NPR1 activator: GC-A (human) enzyme activation. P16066. HEK293 GC-A cells, cGMP TR-FRET, EC30 ANP; 0% at EC30 ANP, 100% saturating ANP. activation, % at 10 µM. 370,000 compounds, 0.14% hits. AID 1671463; in the data active means activation above about 40%
Target sequence (P16066 whole entry, looked up): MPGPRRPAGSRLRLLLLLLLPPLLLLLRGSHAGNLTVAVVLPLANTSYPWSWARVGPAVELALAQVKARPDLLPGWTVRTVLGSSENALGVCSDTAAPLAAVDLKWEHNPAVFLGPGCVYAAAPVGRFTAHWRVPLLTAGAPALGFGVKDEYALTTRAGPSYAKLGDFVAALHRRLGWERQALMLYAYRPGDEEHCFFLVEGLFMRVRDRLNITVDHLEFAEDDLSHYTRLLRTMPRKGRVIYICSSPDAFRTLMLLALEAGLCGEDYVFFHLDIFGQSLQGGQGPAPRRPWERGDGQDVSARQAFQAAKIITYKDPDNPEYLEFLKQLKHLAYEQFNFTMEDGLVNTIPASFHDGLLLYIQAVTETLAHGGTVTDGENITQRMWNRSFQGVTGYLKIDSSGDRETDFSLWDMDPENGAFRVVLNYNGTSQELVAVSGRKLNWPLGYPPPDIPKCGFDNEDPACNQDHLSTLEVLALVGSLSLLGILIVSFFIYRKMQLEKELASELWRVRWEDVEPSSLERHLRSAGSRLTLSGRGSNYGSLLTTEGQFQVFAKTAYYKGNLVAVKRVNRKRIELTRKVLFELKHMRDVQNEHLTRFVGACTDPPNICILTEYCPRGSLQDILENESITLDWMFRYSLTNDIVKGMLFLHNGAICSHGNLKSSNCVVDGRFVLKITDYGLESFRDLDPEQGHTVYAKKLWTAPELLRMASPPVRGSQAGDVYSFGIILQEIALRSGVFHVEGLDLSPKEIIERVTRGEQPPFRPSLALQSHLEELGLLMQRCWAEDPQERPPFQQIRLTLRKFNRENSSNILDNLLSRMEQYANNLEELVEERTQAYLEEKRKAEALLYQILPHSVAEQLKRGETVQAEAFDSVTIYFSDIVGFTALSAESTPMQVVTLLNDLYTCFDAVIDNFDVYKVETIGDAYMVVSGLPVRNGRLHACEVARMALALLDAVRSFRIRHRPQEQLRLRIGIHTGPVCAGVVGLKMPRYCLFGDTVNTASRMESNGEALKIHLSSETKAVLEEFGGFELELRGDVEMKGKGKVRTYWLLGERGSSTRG
Lipid droplet: modulators of hepatic lipid droplet formation. 240,000 compounds, 0.4% hits. AML12 mouse hepatocytes, oleate lipid droplets, BODIPY imaging. inhibition, % at 6.5 µM;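 active means lipid droplet intensity inhibited by at least 50%, with more than 500 cells counted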
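Material – AML12 mouse liver cells · Also added – oleate loading, 100 µM · Compound dosing – 6.5 µM single-point dosing · Times – overnight treatment with compound plus oleate · Measured by – fluorescence imaging, 20x objective, two fields per well · Read-out – percent inhibition of filter-corrected integrated lipid droplet intensity per well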
NR3A LBD binder: modulators (binders) of human NR3A ligand-binding domain; AID 1259313; NR3A LBD differential scanning fluorimetry, Tm shift; 0% = protein alone, 100% = glycine-bound protein; 340,000 compounds, 2.5% hits; Tm shift relative to glycine control, % at 25 µM;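 active means melting temperature shift of at least 10% of the positive control shift, at one fixed dose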
aDG glyco act: increases alpha dystroglycan glycosylation. Pro5-aDG cells, alpha-DG glycosylation AlphaScreen (IIH6); 0% Pro5, 100% B10-LARGE cell signal. activation, % at 10 µM. 360,000 compounds, 0.22% hits;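 active means activation of at least 8% versus controls, or a plate z-score of at least 8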;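 further: Pro5 are CHO cells carrying HIG-tagged alpha-DG that lacks glycosylation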
JMJD2C inh: blocks human GASC-1 demethylase activity; Q9H3R0; inhibition, % at 2.35 µM; AID 2099; GST-JMJD2C(1-420) H3K9me3 demethylation, DELFIA europium; 330,000 compounds, 0.069% hits;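 active means more than half of a compound's replicate wells show inhibition beyond 50%, single wells judged on their own value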;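 further: signal counts dimethyl H3K9 product captured on neutravidin plate; 0% = median of DMSO wells and 100% = 0.3 times that DMSO median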
NPR2 activator: GC-B (human) receptor activation; P20594; HEK293-GC-B cells, CNP EC30, cGMP TR-FRET; 0% at EC30 CNP, 100% saturating CNP; activation, % at 10 µM; 370,000 compounds, 0.11% hits; AID 1920062;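 active means activation at 10 µM reaching about 35% in either raw or pattern-adjusted values, limit read from the data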
* hit, by the source's call; x = no result given.

SMILES	NPR1 activator	Lipid droplet	NR3A LBD binder	aDG glyco act	JMJD2C inh	NPR2 activator
CCOc1ccc2nc(NC(=O)c3ccc(OCC4CCCO4)cc3)sc2c1 (stereo unspecified)	4.4	16.7	19.7*	6.8	-0.6	-1.3
Cc1ccc([N+](=O)[O-])cc1-c1ccc(/C=C(\C#N)c2[nH]nc(N)c2C#N)o1	-6.1	9.3	17.0*	-0.5	3.1	9.2
COc1ccccc1OCC(=O)N1CCN(C(=O)c2ccco2)CC1	-2.3	-4.7	10.2*	0.0	-9.9	-2.3
Cc1ccc(-n2c(SCC(N)=O)nc3c(c2=O)C2(CCCC2)Cc2ccccc2-3)cc1	5.5	12.2	13.1*	0.0	6.5	10.2
COc1ccc(Cl)cc1Nc1nc(-c2cccnc2)cs1	-1.0	-1.6	23.6*	0.4	-4.4	-3.4
Cc1cc(C(=O)Nc2ccc(OCc3ccccc3)cc2)c(C)o1	5.2	-23.1	18.7*	2.0	-1.0	4.0
COc1ccc(-c2c(-c3cc(OC)cc(OC)c3)sc3ccc(OC)cc23)cc1	-2.9	x	12.9*	0.2	-6.8	1.0
Cc1ccc(-c2cc(-c3nnc(SCC(=O)N4CCOCC4)n3N)[nH]n2)cc1	0.6	x	x	x	x	-1.7
Cc1ccc(C)c(SCC(=O)NC2CCS(=O)(=O)C2)c1 (stereo unspecified)	4.4	x	1.1	0.2	x	5.8
Cn1cc(C(=O)N/N=C/c2ccc3c(c2)OCO3)c2ccccc21	-4.9	3.1	2.9	-0.1	0.4	1.8
COc1cccc(-c2nnc3sc(-c4ccc(Br)o4)nn23)c1	1.5	x	x	x	x	-0.8
c1ccc2sc(NC3=NCN(C4CCCCCC4)CN3)nc2c1	-1.6	x	0.4	4.4*	-1.1	4.8
O=C(NC1=NCCS1)c1sc2cc(Cl)cc(Cl)c2c1Cl	-8.2	-20.5	20.1*	0.0	4.8	-1.9
O=C(/C=C/c1ccc(Cl)c([N+](=O)[O-])c1)Nc1cccc(NC(=O)c2ccco2)c1	37.0	0.2	10.8*	-0.4	6.1	25.0
CCOC(=O)/C(=C\Nc1cccc(OCc2ccccc2)c1)NC(=O)c1ccccc1	1.8	x	x	x	x	8.6
COc1ccc(S(=O)(=O)N2CCCCC2c2cc(C(=O)NCc3cccnc3)no2)cc1 (stereo unspecified)	2.2	x	x	0.1	x	2.0
CCOC(=O)/C(C(=O)Nc1ccccc1Br)=C1/NC(C)(C)Cc2ccccc21	-5.0	48.7	13.0*	0.2	-2.6	-1.9
CCOC(=O)NC(=O)/C(N=Nc1ccc(C(F)(F)F)cc1)=C(\C)O	-2.1	22.5	154.0*	0.3	-3.2	5.1
COc1ccc(NC(=S)NC(NC(=O)c2cccc3ccccc23)C(Cl)(Cl)Cl)c([N+](=O)[O-])c1 (stereo unspecified)	-8.8	-3.5	12.2*	-0.1	1.5	-0.6
COc1ccc(CN(C)C(=O)c2cc(S(=O)(=O)N3CCOCC3)ccc2N2CCCC2)cc1	2.4	x	0.9	-0.1	-0.2	-0.2
CCSc1ncnc2c1oc1ccccc12	-3.6	x	-0.5	0.1	0.7	-6.0
CN(CCc1ccccc1)C(=O)c1ccc(NC(=O)Cc2ccc(NC(=O)C3CCCN(C(=O)CCc4ccccc4)C3)cc2)cc1 (stereo unspecified)	2.8	x	11.4*	0.7	x	3.7
COc1cc(Nc2cc(C)n(-c3cc(OC)cc(OC)c3)c(=O)c2)cc(OC)c1	5.5	x	x	x	x	2.1
CC1(C(=O)NS(=O)(=O)c2ccc(F)cc2F)CCN1C(=O)C1(c2ccc(Cl)cc2)CC1 (stereo unspecified)	4.3	x	x	0.1	x	2.2
CCCCOCCCNC(=O)C[C@@H]1C(=O)N2CCCC3=C2[C@@]1(C(=O)OC)CCCC3	3.5	x	x	x	x	-2.2
SMILES	NPR1 activator	Lipid droplet	NR3A LBD binder	aDG glyco act	JMJD2C inh	NPR2 activator
CN(C(=O)c1cccc(NC(=O)Cc2ccc(NC(=O)C3CCN(C(=O)c4ccccc4)CC3)cc2)c1)C1CCC1	-5.0	x	0.9	-0.2	x	-3.6
Cc1cc([N+](=O)[O-])ccc1-c1ccc(/C=N/NC(=O)c2ccc(Br)o2)o1	0.3	25.2	26.6*	-0.1	4.1	-2.7
C=CCn1c(Cc2cccs2)nnc1SCC(=O)c1ccc2ccccc2c1	-18.2	-11.0	15.7*	2.6	2.1	-6.8
CCOc1ccc(Oc2cc(NC(=O)c3ccco3)cc([N+](=O)[O-])c2)cc1	-5.1	x	8.8	-0.2	-4.2	-4.8
CN1CCCCC(NC(=O)c2cccc([N+](=O)[O-])c2)C1=O (stereo unspecified)	-1.1	x	x	x	x	-7.0
O=C(Nc1ccccc1F)c1ccc(OCc2ccccc2)cc1	-0.2	31.7	17.3*	-0.1	-8.3	1.2
